Experimental data of several laboratories.
Lines come from different studies, so protocols differ. Values after ≈ are worked out from the molar mass of the structure shown.
Organism: Klebsiella pneumoniae

| SMILES | assay | system | setting | endpoint | result |
| --- | --- | --- | --- | --- | --- |
| CC(C)(C)OC(=O)N[C@H]1CCN(c2cc(C(=O)NCC(=O)O)ccc2NC(=O)c2cc(Br)c(Br)[nH]2)C1 | microbial growth, broth dilution | ATCC700603 |  | MIC | > 32 µg/mL |
| O=C(O)c1cn(C2CC2)c2cc(N3CCNCC3)c(F)cc2c1=O | microbial growth | ATCC700603 |  | MIC | 32 µM |
| C[C@@H](O)[C@H]1C(=O)N2C(C(=O)O)=C(SCCN=CN)C[C@H]12 | microbial growth, broth dilution |  | clinical isolate | MIC90 | 256 µg/mL (≈ 855 µM) |
| COc1cc(C=Nc2ccc(Cl)cc2Cl)ccc1O | microbial growth, disc diffusion |  | 2000 µg/mL, 24 h | inhibition zone | 15 mm |
| Cc1[nH]c(C(=O)Nc2ccc(C(=O)NCC(=O)O)cc2N2CC[C@H](N)C2)c(Cl)c1Cl.Cl | microbial growth, broth dilution | ATCC700603 |  | MIC | > 32 µg/mL |
| C[C@H]1COc2c(N3CCN(C)CC3)c(F)cc3c(=O)c(C(=O)O)cn1c23 | microbial killing | ATCC27736 |  | MBC | 0.06 µg/mL (≈ 0.166 µM) |
| COc1cc(C=Nc2ccc([N+](=O)[O-])cc2)ccc1O | microbial growth, disc diffusion |  | 2000 µg/mL, 24 h | inhibition zone | 14.4 mm |
| CC(C)(C)OC(=O)N1CCN(c2cc(C(=O)NCC(=O)O)ccc2NC(=O)c2cc(Br)c(Br)[nH]2)CC1 | microbial growth, broth dilution | ATCC700603 |  | MIC | > 32 µg/mL |
| C[C@H]1COc2c(N3CCN(C)CC3)c(F)cc3c(=O)c(C(=O)O)cn1c23 | microbial growth, broth dilution |  |  | MIC | > 16 µg/mL |
| C[C@@H](O)[C@H]1C(=O)N2C(C(=O)O)=C(SCCN=CN)C[C@H]12 | microbial growth, disc diffusion |  | 2000 µg/mL, 24 h | inhibition zone | 20.5 mm |
| CC(C)(O/N=C(\C(=O)N[C@@H]1C(=O)N2C(C(=O)[O-])=C(C[n+]3ccccc3)CS[C@H]12)c1csc(N)n1)C(=O)O | microbial growth, broth dilution |  | 20 h, clinical isolate | MIC | > 128 µg/mL |
| CN(C)c1cc(NC(=O)CNC(C)(C)C)c(O)c2c1C[C@H]1C[C@H]3[C@H](N(C)C)C(O)=C(C(N)=O)C(=O)[C@@]3(O)C(O)=C1C2=O | microbial growth, broth dilution |  |  | MIC | 0.5 µg/mL |
| COc1cc(C=Nc2ccc(C)cc2Cl)ccc1O | microbial growth, disc diffusion |  | 2000 µg/mL, 24 h | inhibition zone | 15 mm |
